These results are taken from paper PMC5378272 (Cancer Science, 2017).

In one experiment the test system is SMMC‐7721. Nature of the experiment: Tumor xenograft model. Format: in vivo, BALB/c athymic mice. The settings on record: SMMC‐7721 xenograft, oral once daily. In short, it runs like this: (§1)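 Subjects were 6-week-old female BALB/c athymic mice. Tumour cells in 200 μL serum-free medium were implanted s.c. At 100–150 mm³, mice were randomised (n = 8/group) and dosed by oral gavage once daily with test compound in 0.5% CMC‐Na, sunitinib or vehicle. Doses were 2.5–20 mg/kg for HCT‐8 and SMMC‐7721, and 5–40 mg/kg for A549. Volumes were measured every 3–4 days over 33 or 43 days. Percent TGI at last treatment was computed versus vehicle.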

Experiment [1] relates to Molt‐4 cells. Nature of the experiment: Cell cycle analysis by flow cytometry. It is filed as cell-based, human. The settings on record: Molt‐4, 3 μM, 24 h; control group 14.9%. On the technique in general: Flow cytometry measures light scatter and fluorescence of single cells or particles in a stream.
A further experiment has as its system HUVEC. Description: Tube formation assay. It is filed as cell-based, human. The following applies: HUVEC on Matrigel, 1.5 or 5 μM, 24 h, vs control. In short, it runs like this:
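HUVEC were maintained in endothelial cell medium with 5% FBS, heparin (50 μg/mL) and ECGS (50 μg/mL). Matrigel was polymerised 45 min at 37°C. 4 × 10⁴ cells in complete medium were seeded onto it with vehicle or test compound and incubated 24 h. Networks were imaged by light microscopy and scored as mean loops per field and total branch length (pixels). Results are mean ± SD of five experiments; t-test versus vehicle.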

For another experiment, the target named is T1, DDR2 (Homo sapiens, UniProt Q16832).
T1 sequence (Q16832 22-855): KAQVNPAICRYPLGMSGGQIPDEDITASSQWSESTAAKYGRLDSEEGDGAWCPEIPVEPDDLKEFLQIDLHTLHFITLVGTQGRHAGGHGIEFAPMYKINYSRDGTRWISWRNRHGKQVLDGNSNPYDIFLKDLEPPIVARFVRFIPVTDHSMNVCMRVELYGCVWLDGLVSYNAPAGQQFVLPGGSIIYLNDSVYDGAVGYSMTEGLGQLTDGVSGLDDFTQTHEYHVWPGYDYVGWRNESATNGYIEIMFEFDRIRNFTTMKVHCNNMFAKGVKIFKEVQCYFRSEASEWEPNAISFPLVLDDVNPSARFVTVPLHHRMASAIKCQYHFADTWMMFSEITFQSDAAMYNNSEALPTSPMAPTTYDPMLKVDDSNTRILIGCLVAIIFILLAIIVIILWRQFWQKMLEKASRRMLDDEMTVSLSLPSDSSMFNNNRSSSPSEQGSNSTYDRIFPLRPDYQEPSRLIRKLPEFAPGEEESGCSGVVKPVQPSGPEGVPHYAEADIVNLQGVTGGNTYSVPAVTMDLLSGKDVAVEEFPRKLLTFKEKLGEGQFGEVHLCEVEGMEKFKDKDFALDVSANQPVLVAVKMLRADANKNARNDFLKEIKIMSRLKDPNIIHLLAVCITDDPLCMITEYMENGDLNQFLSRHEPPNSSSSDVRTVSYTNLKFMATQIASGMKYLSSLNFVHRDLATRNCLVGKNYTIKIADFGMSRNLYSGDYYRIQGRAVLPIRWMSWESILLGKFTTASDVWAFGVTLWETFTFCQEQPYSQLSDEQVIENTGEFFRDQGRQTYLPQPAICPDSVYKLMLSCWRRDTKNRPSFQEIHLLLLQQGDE
Description: Kinase inhibition assay. The following applies: Biochemical IC50, cell-free.

Another experiment concerns Colo‐320 cells. Description: Growth inhibition of tumor cells. Format: cell-based. The following applies: Homo sapiens, COLO 320, 120 h, read-out: GI50, growth inhibition.
For experiment [2], the system named is human blood‐derived monocytes. The following applies: M‐CSF 100 ng/mL, 6 days, 0.3 μM.
The next experiment deals with Aurora B. Description: Western blotting of p‐H3. It is filed as cell-based, human. The settings on record: Molt‐4 cells, 24 h, western blot, concentrations up to 6 μM. A general note: Immunoblotting shows a protein as a band on a membrane.
Another experiment has as its system HCT‐8. Nature of the experiment: Tumor xenograft model. Format: in vivo, BALB/c athymic mice. The settings on record: HCT‐8 xenograft, oral once daily. In short, it runs like this: as §1
For a further experiment, the target named is c‐RAF (Homo sapiens, UniProt P04049, Y340D/Y341D). Nature of the experiment: Kinase inhibition assay. The settings on record: Biochemical IC50, cell-free.
The test system of experiment [3] is Molt‐4 cells. Description: Growth inhibition of tumor cells. Format: cell-based. The following applies: Homo sapiens, MOLT-4, 120 h, read-out: GI50, growth inhibition.
The next experiment relates to COLO‐320 tumor. Description: COLO‐320 xenograft in SCID mice, tumor tissue analysis. Format: in vivo. The settings on record: oral 2.5 or 20 mg/kg/day, 12 days. In short, it runs like this:
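COLO-320 cells implanted s.c. in SCID mice; established tumors dosed orally once daily for 12 days at 2.5 or 20 mg/kg/day, with compound suspended in 0.5% (w/v) CMC-Na. Half of each tumor went to histone extraction and western blot for p-H3 (Ser10) vs total H3, with normal colon as comparator. The other half was formalin-fixed and paraffin-embedded for IHC (CD34, p-H3 Ser10, Ki67).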

The next experiment concerns A549. Nature of the experiment: Tumor xenograft model. Format: in vivo, BALB/c athymic mice. The settings on record: oral once daily, 5 to 40 mg/kg. In short, it runs like this: as §1
The test system of a further experiment is 4T1 breast cancer cells. Description: 4T1 breast cancer model in BALB/c mice, tumor tissue immunohistochemistry. It is filed as in vivo.
A further experiment has as its system MGC‐803. Description: Tumor xenograft model. Format: in vivo, BALB/c athymic mice. The following applies: MGC‐803 xenograft; for tumor growth: oral once daily.
In a further experiment the target is PLK1 (Homo sapiens, UniProt P53350). Description: Kinase inhibition assay. The following applies: Biochemical IC50, cell-free.
In the next experiment the target is VEGFR2 (Homo sapiens, UniProt P35968). Nature of the experiment: Western blotting of VEGF-stimulated VEGFR2 phosphorylation in HUVEC. It is filed as cell-based. The settings on record: 1 h pre-treatment, VEGF 100 ng/mL 15 min, western blot. In short, it runs like this: (§2)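 Cells (1.5 × 10⁶) were seeded for 24 h, then serum-starved overnight. They were pretreated 1 h with test compound and stimulated with 100 ng/mL ligand for 15 min: rhM‐CSF for CSF‐1R‐transfected 293A (DMEM, 10% FBS) and VEGF165 for HUVEC. Whole-cell lysates were immunoblotted for phospho-CSF1R or phospho-VEGFR2, with total receptor and β‐actin as internal controls.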

Another experiment deals with CSF‐1R (Homo sapiens, UniProt P07333). It is filed as cell-based. The settings on record: CSF‐1R‐transfected 293A cells, M‐CSF 100 ng/mL, western blot. In short, it runs like this: as §2
The next experiment concerns the target PLK3 (Homo sapiens, UniProt Q9H4B4). Description: Kinase inhibition assay. The settings on record: Biochemical IC50, cell-free.
The mark [4] stands for this setting: immunohistochemistry, vs vehicle.

Structures are written as SMILES.

Chain of VEGFR2 (P35968 20-1356): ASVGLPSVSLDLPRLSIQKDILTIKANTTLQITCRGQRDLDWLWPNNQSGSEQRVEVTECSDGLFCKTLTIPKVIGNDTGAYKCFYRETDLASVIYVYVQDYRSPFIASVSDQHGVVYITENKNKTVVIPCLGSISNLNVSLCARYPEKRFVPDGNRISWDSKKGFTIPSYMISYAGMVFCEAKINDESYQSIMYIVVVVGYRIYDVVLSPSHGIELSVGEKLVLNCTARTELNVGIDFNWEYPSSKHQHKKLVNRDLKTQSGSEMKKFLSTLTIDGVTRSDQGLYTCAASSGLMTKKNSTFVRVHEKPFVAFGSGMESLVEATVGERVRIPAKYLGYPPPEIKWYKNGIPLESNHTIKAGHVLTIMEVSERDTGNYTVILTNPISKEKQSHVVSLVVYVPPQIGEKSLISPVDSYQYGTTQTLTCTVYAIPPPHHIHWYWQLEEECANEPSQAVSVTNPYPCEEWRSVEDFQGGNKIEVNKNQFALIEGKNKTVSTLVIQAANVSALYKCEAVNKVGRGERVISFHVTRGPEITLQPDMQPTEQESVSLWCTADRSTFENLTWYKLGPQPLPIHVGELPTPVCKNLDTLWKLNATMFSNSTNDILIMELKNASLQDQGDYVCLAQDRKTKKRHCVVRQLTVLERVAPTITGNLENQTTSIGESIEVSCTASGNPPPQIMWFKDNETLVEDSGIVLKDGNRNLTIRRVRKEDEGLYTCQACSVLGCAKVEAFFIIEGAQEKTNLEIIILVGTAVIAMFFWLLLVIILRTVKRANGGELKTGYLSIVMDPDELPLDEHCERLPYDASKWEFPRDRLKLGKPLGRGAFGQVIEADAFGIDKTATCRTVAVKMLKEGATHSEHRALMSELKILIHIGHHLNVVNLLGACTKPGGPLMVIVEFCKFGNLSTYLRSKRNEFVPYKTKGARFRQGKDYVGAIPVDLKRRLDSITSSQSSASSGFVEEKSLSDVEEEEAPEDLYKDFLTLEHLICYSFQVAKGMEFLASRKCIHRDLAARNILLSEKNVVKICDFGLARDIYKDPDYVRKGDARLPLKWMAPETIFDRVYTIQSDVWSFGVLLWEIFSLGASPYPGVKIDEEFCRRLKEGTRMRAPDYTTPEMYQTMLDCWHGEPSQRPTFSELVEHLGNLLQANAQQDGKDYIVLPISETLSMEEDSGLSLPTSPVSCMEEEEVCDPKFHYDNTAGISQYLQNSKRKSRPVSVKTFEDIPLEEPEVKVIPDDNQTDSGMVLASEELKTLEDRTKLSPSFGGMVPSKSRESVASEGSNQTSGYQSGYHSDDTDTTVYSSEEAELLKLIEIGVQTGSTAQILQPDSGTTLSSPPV
Chain of c‐RAF (P04049 306-648 Y340D/Y341D limits assumed): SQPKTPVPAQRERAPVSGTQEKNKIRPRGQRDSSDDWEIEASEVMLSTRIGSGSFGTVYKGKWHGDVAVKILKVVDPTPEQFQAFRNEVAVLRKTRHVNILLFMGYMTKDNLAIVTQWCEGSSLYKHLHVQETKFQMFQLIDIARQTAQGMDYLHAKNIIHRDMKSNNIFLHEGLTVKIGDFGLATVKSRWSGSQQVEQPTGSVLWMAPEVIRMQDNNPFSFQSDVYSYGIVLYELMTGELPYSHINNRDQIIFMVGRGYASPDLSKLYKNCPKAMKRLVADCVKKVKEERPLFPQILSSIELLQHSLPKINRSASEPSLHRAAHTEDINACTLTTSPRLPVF
Chain of PLK3 (Q9H4B4 whole entry): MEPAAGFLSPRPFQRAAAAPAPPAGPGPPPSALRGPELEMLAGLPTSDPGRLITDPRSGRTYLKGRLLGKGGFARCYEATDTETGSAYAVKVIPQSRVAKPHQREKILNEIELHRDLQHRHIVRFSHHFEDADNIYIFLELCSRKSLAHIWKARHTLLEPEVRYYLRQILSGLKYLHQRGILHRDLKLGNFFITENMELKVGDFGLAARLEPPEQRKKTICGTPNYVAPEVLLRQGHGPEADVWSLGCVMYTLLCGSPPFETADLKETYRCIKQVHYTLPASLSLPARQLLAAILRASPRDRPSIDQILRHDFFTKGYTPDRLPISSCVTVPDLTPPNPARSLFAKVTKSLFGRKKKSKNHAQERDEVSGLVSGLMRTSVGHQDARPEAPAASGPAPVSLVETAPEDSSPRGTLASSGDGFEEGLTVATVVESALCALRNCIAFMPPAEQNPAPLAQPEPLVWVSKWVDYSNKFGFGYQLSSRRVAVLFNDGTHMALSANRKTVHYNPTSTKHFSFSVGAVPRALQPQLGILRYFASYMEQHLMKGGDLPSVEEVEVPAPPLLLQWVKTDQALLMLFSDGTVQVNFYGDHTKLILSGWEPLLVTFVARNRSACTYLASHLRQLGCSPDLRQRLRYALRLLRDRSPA
Chain of PLK1 (P53350 whole entry): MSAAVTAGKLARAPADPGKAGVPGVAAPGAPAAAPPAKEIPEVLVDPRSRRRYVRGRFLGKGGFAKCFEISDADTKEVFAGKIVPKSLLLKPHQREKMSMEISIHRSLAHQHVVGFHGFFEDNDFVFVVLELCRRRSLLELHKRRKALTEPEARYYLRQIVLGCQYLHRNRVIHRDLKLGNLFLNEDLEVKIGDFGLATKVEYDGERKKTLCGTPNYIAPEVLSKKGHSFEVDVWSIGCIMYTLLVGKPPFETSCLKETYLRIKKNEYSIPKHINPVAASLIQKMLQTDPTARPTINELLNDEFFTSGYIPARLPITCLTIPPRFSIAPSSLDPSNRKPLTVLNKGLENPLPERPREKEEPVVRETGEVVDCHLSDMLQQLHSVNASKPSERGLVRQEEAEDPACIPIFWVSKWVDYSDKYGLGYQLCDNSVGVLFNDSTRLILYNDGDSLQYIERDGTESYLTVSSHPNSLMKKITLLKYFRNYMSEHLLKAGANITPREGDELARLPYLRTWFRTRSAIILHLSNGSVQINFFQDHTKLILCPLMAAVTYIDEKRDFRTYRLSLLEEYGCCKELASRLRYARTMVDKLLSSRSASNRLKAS
Chain of CSF‐1R (P07333 20-972): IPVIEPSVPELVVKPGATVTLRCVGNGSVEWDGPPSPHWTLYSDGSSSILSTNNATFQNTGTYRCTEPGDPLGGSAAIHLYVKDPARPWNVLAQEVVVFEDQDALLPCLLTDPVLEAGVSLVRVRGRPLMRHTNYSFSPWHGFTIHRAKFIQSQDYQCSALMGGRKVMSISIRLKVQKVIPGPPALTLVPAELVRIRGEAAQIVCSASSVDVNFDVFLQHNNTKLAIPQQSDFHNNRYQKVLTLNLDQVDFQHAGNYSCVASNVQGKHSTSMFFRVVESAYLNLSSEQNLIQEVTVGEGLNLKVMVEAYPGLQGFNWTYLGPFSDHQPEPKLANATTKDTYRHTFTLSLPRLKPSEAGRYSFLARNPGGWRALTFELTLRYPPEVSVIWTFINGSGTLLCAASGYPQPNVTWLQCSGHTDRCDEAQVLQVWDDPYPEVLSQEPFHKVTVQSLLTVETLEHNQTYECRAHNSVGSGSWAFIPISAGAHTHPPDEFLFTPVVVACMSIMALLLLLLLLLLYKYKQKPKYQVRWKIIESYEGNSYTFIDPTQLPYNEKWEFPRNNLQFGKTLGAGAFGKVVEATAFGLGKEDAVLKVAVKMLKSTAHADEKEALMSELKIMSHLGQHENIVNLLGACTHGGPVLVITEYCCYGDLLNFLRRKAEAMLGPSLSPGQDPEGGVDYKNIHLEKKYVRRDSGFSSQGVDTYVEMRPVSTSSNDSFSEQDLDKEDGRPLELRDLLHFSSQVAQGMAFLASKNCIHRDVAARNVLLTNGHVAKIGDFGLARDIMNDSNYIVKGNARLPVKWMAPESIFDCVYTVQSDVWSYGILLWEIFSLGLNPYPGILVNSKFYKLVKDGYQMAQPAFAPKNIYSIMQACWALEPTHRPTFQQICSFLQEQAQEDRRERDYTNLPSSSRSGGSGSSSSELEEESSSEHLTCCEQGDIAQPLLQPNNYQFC

On to `COc1ccc2c(Oc3ccc4c(C(=O)Nc5ccccc5N)cccc4c3)ccnc2c1` [CS2164, N‐(2‐aminophenyl)‐6‐[(7‐methoxy‐4‐quinolinyl)oxy]‐1‐naphthalenecarboxamide], for which the “50% tumor growth inhibition (TGI50) dose” value with SMMC‐7721 and in the experiment with HCT‐8 was 2.5 mg/kg each time. Further, the “cells in G2/M phase (of cell cycle phases)” value (from here on “cells in G2/M phase”) with Molt‐4 cells [1] worked out at 59.5%. Besides, in the experiment with HUVEC, the “number of loops of tubular network structures” value is “significant reductions”. In addition, the “total branch lengths of tubular network structures” value with HUVEC is “significant reductions”. Besides, the IC50 against DDR2, against c‐RAF, at PLK1 and against PLK3 was 100 to 500 nM each time. Further, the results for the GI50 with Colo‐320 cells and with Molt‐4 cells [3] were 840 nM and 2140 nM, respectively. Moreover, in experiment [2], the “M‐CSF induced differentiation and proliferation of monocytes” value was “almost complete inhibition”. For the same molecule, the “level of p‐H3 (Ser10‐phosphorylated histone 3)” value in the experiment on Aurora B is reported as “substantial reduction”. Moreover, the “vascularization in tumor tissues” value in the experiment with COLO‐320 tumor is listed as “decreased vascularization”. The “CD34 staining in tumor tissues” value in the experiment on COLO‐320 tumor (immunohistochemistry) is “remarkably reduced”. Also, the “tissue Ki67 staining” value with COLO‐320 tumor (setting [4]) is “substantial dose‐dependent decrease”. Also, in the experiment with COLO‐320 tumor (setting [4]), the “tissue p‐H3 staining” value was “substantial dose‐dependent decrease”. Further, the “p‐H3 levels in tumor tissue by western blotting” value in the experiment with COLO‐320 tumor (only tumor tissue, not normal colonic tissue) is “reduced p‐H3 levels”. Moreover, the TGI50 dose result with A549 is “around 5 mg/kg”. In the experiment on 4T1 breast cancer cells (oral 20 mg/kg daily, day 12, immunohistochemistry), the “tissue CD11b^+ macrophage infiltration” value is listed as “decreased”. In addition, in the experiment with 4T1 breast cancer cells (oral 2.5 or 20 mg/kg/day, 12 days, immunohistochemistry), the “CSF‐1R^+ cells in tumor tissue” value is “dramatic reduction”. For the same molecule, in the experiment on MGC‐803 (CS2164 at 5 mg/kg oral daily), the “efficacy compared with sunitinib at 40 mg/kg” value is “comparable”. For the same molecule, the tumor growth result in the experiment with MGC‐803 (1 mg/kg) is reported as “started to demonstrate tumor growth inhibition”; in the experiment on MGC‐803 (5 mg/kg), “near complete inhibition”. Besides, the “ligand‐stimulated VEGFR2 tyrosine phosphorylation” value at VEGFR2 is “concentration‐dependent inhibition”. On CSF‐1R, the “CSF‐1R phosphorylation induced by M‐CSF” value is “concentration‐dependent inhibition”.

As for `CNC(=O)c1cc(Oc2ccc(NC(=O)Nc3ccc(Cl)c(C(F)(F)F)c3)cc2)ccn1` [sorafenib], the “cells in G2/M phase” value in the experiment with Molt‐4 cells [1] was 13.3%.

Regarding `CCN(CC)CCNC(=O)c1c(C)[nH]c(/C=C2\C(=O)Nc3ccc(F)cc32)c1C` [sunitinib, reference compound], in the experiment on Molt‐4 cells [1], the “cells in G2/M phase” value turned out to be 20.4%. Further, the “level of p‐H3 (Ser10‐phosphorylated histone 3)” value in the experiment with Aurora B is “little inhibitory activity”.
